Results taken from ChEMBL document CHEMBL1139384, “First Cdc7 kinase inhibitors: pyrrolopyridinones as potent and orally active antitumor agents. 2. Lead discovery” (J Med Chem, 2009).

Key:
[1] = target: Cyclin-dependent kinase 9 (Homo sapiens, UniProt P50750); assay: Inhibition of CDK9
[2] = target: Cell division cycle 7-related protein kinase (Homo sapiens, UniProt O00311); assay: Inhibition of human Cdc7 assessed as inhibition of rate of phosphorylation of Mcm2 protein
A2780 [3] = assay: Antiproliferative activity against human A2780 cells after 72 hrs by luciferase based assay; assay type: functional, cell-based
[4] = Apparent permeability by PAMPA method; assay type: ADME; details: read-out: permeability
MCF7 = assay: Antiproliferative activity against human MCF7 cells after 72 hrs by luciferase based assay; assay type: functional, cell-based; details: MCF7, 72 h
COLO 205 = assay: Antiproliferative activity against human COLO205 cells after 72 hrs by luciferase based assay; assay type: functional, cell-based; details: COLO 205, 72 h
[5] = Antiproliferative activity against human […] cells after 72 hrs by luciferase based assay; assay type: functional, cell-based
In short: (§1)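 Cells seeded at 2500–5000/well in complete medium (RPMI1640, McCoy's or DMEM with 10% FCS, by line); compound added after 24 h, 72 h at 37 °C, 5% CO2.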

HT-29 = assay: Antiproliferative activity against human HT-29 cells after 72 hrs by luciferase based assay; assay type: functional, cell-based; details: HT-29, 72 h; in short: as §1
L-363 = assay: Antiproliferative activity against human L363 cells after 72 hrs by luciferase based assay; assay type: functional, cell-based; details: L-363, 72 h; in short: as §1
[6] = Antiproliferative activity against human SW403 cells after 72 hrs by luciferase based assay; assay type: functional, cell-based; details: SW-403, 72 h; in short: as §1
SW48 = assay: Antiproliferative activity against human SW48 cells after 72 hrs by luciferase based assay; assay type: functional, cell-based; details: SW48, 72 h; in short: as §1
[7] = Antiproliferative activity against human NCI-H929 cells after 72 hrs by luciferase based assay; assay type: functional, cell-based; details: NCI-H929, 72 h; in short: as §1
OPM-2 = assay: Antiproliferative activity against human OPM2 cells after 72 hrs by luciferase based assay; assay type: functional, cell-based; details: OPM-2, 72 h; in short: as §1
NHDF = assay: Antiproliferative activity against human NHDF cells after 72 hrs by luciferase based assay; assay type: cell-based
A2780 [8] = assay: Antitumor activity against human A2780 cells xenografted in CDI nu/nu mouse assessed as tumor growth inhibition at 60 mg/kg, po administered for 10 days; assay type: functional; details: A2780, 240 h, read-out: TGI
Rattus norvegicus = assay: Antitumor activity against DMBA-induced mammary carcinoma in CD OFA rat assessed as duration of tumor stabilization maintenance at 20 mg/kg, po administered for 10 days; assay type: functional
In short: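 DMBA tumors induced in female CD OFA rats by single intragastric 20 mg DMBA in sesame oil; after about 50 days, rats with a mammary tumor of at least 1 cm given 20 mg/kg orally twice daily for 10 days in glucose solution, or vehicle; 10 per group; tumor volume by Vernier calipers.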

[9] = Solubility in pH 7.0 buffer
[10] = Metabolic stability in human hepatocytes expressing CYP3A4 assessed as drug remaining after 1 hr; assay type: ADME, cell-based, Hepatocyte; details: read-out: Stability
[11] = Cmax in nu/nu mouse at 10 mg/kg, iv administered as single dose; assay type: ADME, organism-based; set-up: dose 10 mg/kg, route intravenous; details: in vivo
In short: (§2)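 Single iv or oral dose in 5% dextrose to overnight-fasted animals. Nu/Nu mice: males, 3 per route, saphenous bleeds to 24 h. Han-Wistar rats: males, 3 per route, jugular bleeds to 24 h. Beagle dogs: 2 per sex, iv and po crossover 2 weeks apart, jugular bleeds to 48 h. Plasma by LC/MS/MS; noncompartmental parameters, AUC by linear trapezoid with extrapolation.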

[12] = AUC (0 to infinity) in nu/nu mouse at 10 mg/kg, iv administered as single dose; assay type: ADME, organism-based; set-up: dose 10 mg/kg, route intravenous, time infinity; details: plasma; in short: as §2
[13] = Clearance in nu/nu mouse at 10 mg/kg, iv administered as single dose; assay type: ADME, organism-based; set-up: dose 10 mg/kg, route intravenous; details: in vivo; in short: as §2
[14] = Volume of distribution at steady state in nu/nu mouse at 10 mg/kg, iv administered as single dose; assay type: ADME, organism-based; set-up: dose 10 mg/kg, route intravenous; details: in vivo, read-out: Vdss
In short: (§3)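 Overnight-fasted male Nu/Nu mice got a single 10 mg/kg dose in 5% dextrose, iv or po, three mice per route. Saphenous blood was drawn at 0.083 (iv) or 0.25 (po), 0.5, 1, 6 and 24 h. Plasma was assayed by LC/MS/MS and analysed noncompartmentally. Tmax is the observed peak time, Vss = CL·MRT, and F is the ratio of dose-normalized AUC∞ po/iv.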

[15] = Half life in nu/nu mouse at 10 mg/kg, iv administered as single dose; assay type: ADME, organism-based; set-up: dose 10 mg/kg, route intravenous; details: in vivo; in short: as §2
[16] = Cmax in nu/nu mouse at 10 mg/kg, po administered as single dose; assay type: ADME, organism-based; set-up: dose 10 mg/kg, route oral; details: in vivo; in short: as §2
[17] = Tmax in nu/nu mouse at 10 mg/kg, po administered as single dose; assay type: ADME, organism-based; set-up: dose 10 mg/kg, route oral; details: in vivo; in short: as §3
[18] = AUC (0 to infinity) in nu/nu mouse at 10 mg/kg, po administered as single dose; assay type: ADME, organism-based; set-up: time infinity, dose 10 mg/kg, route oral; details: plasma; in short: as §2
[19] = Half life in nu/nu mouse at 10 mg/kg, po administered as single dose; assay type: ADME, organism-based; set-up: dose 10 mg/kg, route oral; details: in vivo; in short: as §2
[20] = Oral bioavailability in nu/nu mouse at 10 mg/kg administered as single dose; assay type: ADME, organism-based; details: in vivo; in short: as §3

Sequence of Cell division cycle 7-related protein kinase (O00311 whole entry): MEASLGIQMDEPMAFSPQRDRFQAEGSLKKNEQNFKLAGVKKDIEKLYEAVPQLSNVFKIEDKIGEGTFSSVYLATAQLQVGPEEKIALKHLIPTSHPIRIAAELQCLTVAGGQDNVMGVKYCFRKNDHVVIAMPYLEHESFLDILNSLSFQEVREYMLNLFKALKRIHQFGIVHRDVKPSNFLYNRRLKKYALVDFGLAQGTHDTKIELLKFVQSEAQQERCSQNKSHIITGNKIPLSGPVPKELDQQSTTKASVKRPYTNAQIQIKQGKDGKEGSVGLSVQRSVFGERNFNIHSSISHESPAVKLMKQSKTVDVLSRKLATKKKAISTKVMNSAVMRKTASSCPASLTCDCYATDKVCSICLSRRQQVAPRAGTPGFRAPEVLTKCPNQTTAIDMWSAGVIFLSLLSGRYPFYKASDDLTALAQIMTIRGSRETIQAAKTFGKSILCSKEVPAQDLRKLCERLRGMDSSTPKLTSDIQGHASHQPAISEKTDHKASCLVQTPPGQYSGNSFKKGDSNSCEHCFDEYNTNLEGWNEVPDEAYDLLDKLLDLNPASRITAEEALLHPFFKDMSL
Sequence of Cyclin-dependent kinase 9 (P50750 whole entry): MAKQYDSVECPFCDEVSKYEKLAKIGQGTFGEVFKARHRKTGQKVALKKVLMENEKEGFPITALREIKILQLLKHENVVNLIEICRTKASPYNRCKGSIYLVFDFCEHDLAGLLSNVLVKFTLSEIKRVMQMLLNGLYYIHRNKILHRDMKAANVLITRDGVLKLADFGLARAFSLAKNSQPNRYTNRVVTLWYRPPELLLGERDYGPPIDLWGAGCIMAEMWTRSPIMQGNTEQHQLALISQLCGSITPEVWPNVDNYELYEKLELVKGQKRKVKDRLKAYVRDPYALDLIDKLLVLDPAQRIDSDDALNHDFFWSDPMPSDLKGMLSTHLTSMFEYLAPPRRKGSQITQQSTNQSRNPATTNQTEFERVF

Row | SMILES | IC50 [2] | IC50 (A2780 [3]; Homo sapiens, A2780, 72 h) | further results
1 | CCC1CNC(=O)c2cc(-c3ccnc(N)n3)[nH]c21 (stereo in doubt; 86-2) | 5 nM | 400 nM | IC50 [1]: 17 nM
2 | Nc1nccc(-c2cc3c([nH]2)C(c2ccccc2)CNC3=O)n1 (configuration not stated) | 19 nM | 3000 nM | –
3 | O=C1NCCc2[nH]c(-c3ccncc3)cc21 | – | 1100 nM | Papp [4]: 1.84 ×10⁻⁶ cm/s; IC50 (MCF7): 1300 nM; IC50 (COLO 205): 1500 nM; IC50 [5]: 1000 nM; IC50 (HT-29): 5000 nM; IC50 (L-363): 1600 nM; IC50 [6]: 1000 nM; IC50 (SW48): 1200 nM; IC50 [7]: 1800 nM; IC50 (OPM-2): 4500 nM; IC50 (NHDF): 1600 nM; inhibition in vivo at 60 mg/kg (A2780 [8]): 50%; Activity (Rattus norvegicus): 25 days
4 | CC1Cc2[nH]c(-c3ccnc(N)n3)cc2C(=O)N1 (configuration not stated) | – | 3900 nM | –
5 | CC(C)C1CNC(=O)c2cc(-c3ccnc(N)n3)[nH]c21 (stereo in doubt; 87-1) | 13 nM | – | IC50 [1]: 31 nM; IC50 (A2780 [3]; a2780): 1000 nM
6 | Nc1nccc(-c2cc3c([nH]2)C[C@H](COCc2ccccc2)NC3=O)n1 | 52 nM | 3000 nM | –
7 | CC(C)CC1Cc2[nH]c(-c3ccnc(N)n3)cc2C(=O)N1 (configuration not stated) | 8 nM | 1600 nM | –
8 | CC(C)C1CNC(=O)c2cc(-c3ccncc3)[nH]c21 (configuration not stated) | 10 nM | 500 nM | –
9 | CC(C)C1CNC(=O)c2cc(-c3ccnc(N)n3)[nH]c21 (stereo in doubt; 87) | 4 nM | – | IC50 (A2780 [3]; a2780): 400 nM
10 | Nc1nccc(-c2cc3c([nH]2)C(CCF)CNC3=O)n1 (configuration not stated) | 3 nM | 600 nM | –
11 | Nc1nccc(-c2cc3c([nH]2)C(C2CCC2)CNC3=O)n1 (stereo in doubt; 88-2) | 2 nM | – | IC50 [1]: 96 nM; IC50 (A2780 [3]; a2780): 200 nM
12 | CC(C)CC1Cc2[nH]c(-c3ccncc3)cc2C(=O)N1 (configuration not stated) | 3 nM | 800 nM | –
13 | CC(C)C1Cc2[nH]c(-c3ccnc(N)n3)cc2C(=O)N1 (configuration not stated) | 12 nM | 1300 nM | –
14 | CCC1CNC(=O)c2cc(-c3ccnc(N)n3)[nH]c21 (stereo in doubt; 86-1) | 4 nM | – | IC50 [1]: 73 nM; solubility [9]: > 225 µM; remaining at 1 h [10]: 99%; Cmax [11]: 12.6 µM; AUC(0-inf) [12]: 4.9 µM·h; clearance [13]: 125 mL/min/kg; Vd [14]: 1.5 L/kg; half-life [15]: 12 min; Cmax [16]: 2.7 µM; Tmax [17]: 20.4 min; AUC(0-inf) [18]: 3.6 µM·h; half-life [19]: 78 min; bioavailability [20]: 74%
15 | Nc1nccc(-c2cc3c([nH]2)C(CCC(F)(F)F)CNC3=O)n1 (stereo in doubt; 93-1) | 12 nM | – | IC50 [1]: 218 nM; IC50 (A2780 [3]; a2780): 1000 nM
16 | Nc1nccc(-c2cc3c([nH]2)CCNC3=O)n1 | – | 1700 nM | IC50 [1]: 29 nM
17 | CCC1CNC(=O)c2cc(-c3ccnc(N)n3)[nH]c21 (stereo in doubt; 86) | 5 nM | – | –
18 | CC1CNC(=O)c2cc(-c3ccncc3)[nH]c21 (configuration not stated) | 10 nM | 600 nM | –
19 | O=C1NCC(C2CCC2)c2[nH]c(-c3ccncc3)cc21 (configuration not stated) | 3 nM | 500 nM | –
20 | CCC1(CC)CNC(=O)c2cc(-c3ccncc3)[nH]c21 | 6 nM | 200 nM | –
21 | O=C1NCC(CCF)c2[nH]c(-c3ccncc3)cc21 (configuration not stated) | 2 nM | 600 nM | –
22 | Nc1nccc(-c2cc3c([nH]2)C(CCCO)CNC3=O)n1 (configuration not stated) | 12 nM | 6000 nM | –
23 | O=C1NC(C2CC2)Cc2[nH]c(-c3ccncc3)cc21 (configuration not stated) | 5 nM | 1300 nM | –
